{"source": "ChEMBL document CHEMBL4334444", "about": "“Studies of Jatrogossone A as a Reactive Oxygen Species Inducer in Cancer Cellular Models” (J Nat Prod, 2019)", "key": {"MDA-MB-231": {"test_system": "MDA-MB-231", "experiment": "Antiproliferative activity against human MDA-MB-231 cells assessed as reduction in cell viability at 0.1 to 250 uM after 48 hrs by propidium iodide staining based fluorescence assay", "format": "functional", "method_in_brief": "(§1)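 MDA-MB-231 and SUM149 seeded at 6 × 10^4 to 2 × 10^5 cells/well, cultured 24 h, then exposed for 48 h. Cells fixed in cold methanol, stained with 0.4% propidium iodide, fluorescence imaged. Viability expressed as percent surviving cells relative to vehicle wells.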"}, "MCF7 [1]": {"test_system": "MCF7", "experiment": "Antiproliferative activity against human MCF7 cells assessed as reduction in cell viability at 0.1 to 250 uM by CellTiter-Glo assay", "format": "functional, cell-based", "method_in_brief": "(§2)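 CellTiter-Glo luminescent viability readout. Cells kept at 37 °C under 5% CO2. HMEC primary cells grown in basal medium with growth kit; leukemia lines and murine BCR-ABL (WT, Bax/Bak DKO) cultured per earlier description. Positive controls: staurosporine 25 μM, gambogic acid 10 μM, a toxic quinoline. At least two biological replicates in technical triplicate; luminescence normalized to untreated controls; EC50 computed.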"}, "UoC-B1": {"test_system": "UoC-B1", "experiment": "Antiproliferative activity against human UOCB1 cells assessed as reduction in cell viability at 0.1 to 250 uM by CellTiter-Glo assay", "format": "functional, cell-based", "method_in_brief": "as §2"}, "HMEC [2]": {"test_system": "HMEC", "experiment": "Cytotoxicity against human HMEC cells assessed as reduction in cell viability at 0.1 to 250 uM by CellTiter-Glo assay", "format": "cell-based", "method_in_brief": "as §2"}, "MCF7 [3]": {"test_system": "MCF7", "experiment": "Upregulation of Trx expression in human MCF7 at 10 uM after 3 to 6 hrs by Western blot analysis", "format": "functional, cell-based", "method_in_brief": "(§3)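 Western blot of KOPN-8 or MCF-7 lysates, 30 μg protein per lane on 4–12% Bis-Tris SDS-PAGE and transferred to nitrocellulose. Blots were probed with an oxidative stress defense antibody cocktail (catalase, SOD1, Trx, smooth muscle actin) and tubulin, and detected with IR-dye secondaries on a LI-COR Odyssey.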"}, "KOPN-8 [4]": {"test_system": "KOPN-8", "experiment": "Upregulation of Trx level in human KOPN8 at 1 uM after 3 to 6 hrs by Western blot analysis", "format": "functional, cell-based", "method_in_brief": "as §3"}, "K562": {"test_system": "K562", "experiment": "Antiproliferative activity against human K562 cells assessed as reduction in cell viability at 0.1 to 250 uM by CellTiter-Glo assay", "format": "functional, cell-based", "method_in_brief": "as §2"}, "KOPN-8 [5]": {"test_system": "KOPN-8", "experiment": "Induction of apoptosis in human KOPN8 cells assessed as increase in caspase 3/7 activity incubated for 24 hrs by caspase3/7 reagent based ApoTox-Glo triplex assay", "format": "functional, cell-based", "method_in_brief": "(§4)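 ApoTox-Glo Triplex assay in KOPN-8 or U2OS cells. Cells were incubated 12 h at 37 °C, then treated 24 h across 100–0.15 μM. Viability (GF-AFC, 400Ex/505Em) and cytotoxicity (bis-AAF-R110, 485Ex/520Em) were read after 30 min at 37 °C. Caspase-Glo 3/7 luminescence was then read after 0.5 h at room temperature. Values are mean ± SEM of three independent experiments.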"}, "SEM cells": {"test_system": "SEM cells", "experiment": "Antiproliferative activity against human SEM cells assessed as reduction in cell viability at 1 to 10 uM by CellTiter-Glo assay", "format": "functional, cell-based", "method_in_brief": "as §2"}, "SUM149PT": {"test_system": "SUM149PT", "experiment": "Antiproliferative activity against human SUM149 cells assessed as reduction in cell viability at >10 uM after 48 hrs by propidium iodide staining based fluorescence assay", "format": "functional", "method_in_brief": "as §1"}, "[6]": {"experiment": "Half life in simulated gastric fluid", "format": "ADME"}, "B-ALL": {"test_system": "B-ALL", "experiment": "Cytotoxicity against BCR-ABL p185- positive mouse B-ALL cells overexpressing human BCL-xL assessed as inhibition of cell viability after 24 hrs by AnnexinV-FITC/propidium iodide staining based flow cytometric analysis", "format": "functional"}, "MCF7 [7]": {"test_system": "MCF7", "experiment": "Upregulation of Trx level in human MCF7 after 3 to 6 hrs by Western blot analysis", "format": "functional, cell-based", "method_in_brief": "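MCF-7 cells were exposed to compound for 3 or 6 h. Lysates were made in Tris-HCl pH 7.5 RIPA-type buffer with protease/phosphatase inhibitors and quantified by BCA. 30 μg protein per lane was run on 4–12% Bis-Tris SDS-PAGE in MES and transferred to nitrocellulose. Blots were probed for thioredoxin with tubulin as reference, detected with IR-dye secondaries (1:15 000) and scanned on an infrared imager.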"}, "BJ": {"test_system": "BJ", "experiment": "Cytotoxicity against human BJ cells assessed as cell viability at >100 uM by CellTiter-Glo assay", "format": "cell-based", "method_in_brief": "as §2"}, "HMEC [8]": {"test_system": "HMEC", "experiment": "Induction of ROS generation in human HMEC cells at 30 uM incubated for 1 hr by CellROX green reagent based fluorescence assay", "format": "cell-based", "method_in_brief": "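CellROX green ROS assay: cells exposed 1 h at 37 °C (30 μM) with DMSO 0.5% (v/v) negative control, menadione 10 μM positive control, ± NAC (100 μM per figure legend). CellROX green added at 5 μM final, 30 min more; washed, fixed in 4% paraformaldehyde 15 min, fluorescence read at 485 ex/535 em. Mean and SD of at least three experiments; two-way ANOVA.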"}, "KOPN-8 [9]": {"test_system": "KOPN-8", "experiment": "Cytotoxicity against human KOPN8 cells assessed as cell viability at 0.95 to 125 uM after 72 hrs in presence of pan caspase inhibitor, Z-VAD-FMK by CellTiter-Glo assay", "format": "functional, cell-based"}, "[10]": {"experiment": "Half life in human liver microsomes", "format": "ADME, Microsome"}, "KOPN-8 [11]": {"test_system": "KOPN-8", "experiment": "Induction of apoptosis in human KOPN8 cells assessed as increase in late apoptotic cells at 10 uM after 24 hrs by Annexin V-FITC and propidium iodide staining based flow cytometry relative to control", "format": "functional", "method_in_brief": "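KOPN-8 cells were plated at 1.00 × 10^6 per plate and held 12 h at 37 °C, then treated 24 h; positive control 2 μM staurosporine, vehicle DMSO. Cells were stained with Annexin V-FITC and PI and analysed by flow cytometry (FACSCalibur). Profiles are representative of three independent biological replicates.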"}, "U2OS [12]": {"test_system": "U2OS", "experiment": "Induction of apoptosis in human U2OS cells assessed as increase in caspase 3/7 activity incubated for 24 hrs by caspase 3/7 reagent based ApoTox-Glo triplex assay", "format": "functional, cell-based", "method_in_brief": "as §4"}, "[13]": {"experiment": "Stability in DMSO assessed as micheal adduct formation by measuring intact compound incubated for 16 hrs in presence of glutathione by NMR analysis", "format": "physicochemical"}, "MCF7 [14]": {"test_system": "MCF7", "experiment": "Induction of mitochondrial membrane potential loss in human MCF7 cells at 30 uM after 24 to 48 hrs by TMRM staining based flow cytometric analysis", "format": "functional, cell-based", "method_in_brief": "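TMRM flow cytometry. KOPN-8 (4 × 10^4 or 5 × 10^5 per well) or MCF-7 (2 × 10^4 or 2 × 10^5 per well) were seeded 24 h, then treated 24–48 h. FCCP 10 μM was added 10 min before staining as positive control. Cells were stained with TMRM 100 nM for 0.5 h, then PBS-washed, resuspended in PBS with 1% FBS and analysed by flow cytometry; DAPI flagged compromised cells.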"}, "U2OS [15]": {"test_system": "U2OS", "experiment": "Decrease in cell viability in human U2OS cells incubated for 24 hrs by GF-AFC reagent based ApoTox-Glo triplex assay", "format": "functional", "method_in_brief": "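ApoTox-Glo Triplex: cells held 12 h at 37 °C, then treated 24 h (100−0.15 μM). Viability/cytotoxicity reagent added, shaken, 30 min at 37 °C; viability read as GF-AFC fluorescence at 400Ex/505Em. Caspase-Glo 3/7 then added, 0.5 h at room temperature, luminescence read. Mean ± SEM of three independent experiments.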"}, "[16]": {"experiment": "Stability in CH3CN assessed as micheal adduct formation by measuring intact compound incubated for 16 hrs in presence of NAC by LC-MS analysis", "format": "physicochemical"}}, "note": "The source made the active and inactive calls. No cut-off for these calls is given here."}
{"smiles": "CC1=C2CC(C)(C)/C=C/C(=O)/C(C)=C\\C3=C[C@H](C)C[C@]3(O2)C1=O", "note": "[JATROPHONE]", "values": [{"measurement": "inhibition", "setting": "MDA-MB-231", "value": "Active"}, {"measurement": "inhibition", "setting": "MCF7 [1]", "value": "Active"}, {"measurement": "inhibition", "setting": "UoC-B1", "value": "Active"}, {"measurement": "Activity", "setting": "HMEC [2]", "value": "Toxic"}, {"measurement": "Activity", "setting": "MCF7 [3]", "value": "inactive"}, {"measurement": "Activity", "setting": "KOPN-8 [4]", "value": "Active"}, {"measurement": "inhibition", "setting": "K562", "value": "Active"}]}
{"smiles": "CC(=O)O[C@H]1/C2=C/[C@@H](C)C(=O)C[C@H]3[C@@H](/C=C(\\C)C(=O)[C@H]2C[C@H]1C)C3(C)C", "values": [{"measurement": "Activity", "setting": "KOPN-8 [5]", "value": "Dose-dependent effect"}, {"measurement": "inhibition", "setting": "SEM cells", "value": "Active"}, {"measurement": "inhibition", "setting": "SUM149PT", "value": "Active"}, {"measurement": "half-life", "setting": "[6]", "value": 5.17, "unit": "days"}, {"measurement": "IC50", "setting": "B-ALL", "value": 23.8, "unit": "µM"}, {"measurement": "Activity", "setting": "MCF7 [7]", "value": "Dose-dependent effect"}, {"measurement": "Activity", "setting": "BJ", "value": "Non-Toxic"}, {"measurement": "Activity", "setting": "HMEC [8]", "value": "Toxic"}, {"measurement": "Activity", "setting": "KOPN-8 [9]", "value": "inactive"}, {"measurement": "half-life", "setting": "[10]", "value": 31, "unit": "min"}, {"measurement": "Activity", "setting": "KOPN-8 [11]", "value": 15, "unit": "%"}, {"measurement": "Activity", "setting": "U2OS [12]", "value": "Dose-dependent effect"}, {"measurement": "Stability", "setting": "[13]", "value": "Stable"}, {"measurement": "Activity", "setting": "MCF7 [14]", "value": "inactive"}, {"measurement": "inhibition", "setting": "U2OS [15]", "value": "Dose-dependent effect"}, {"measurement": "Stability", "setting": "[16]", "value": "Stable"}]}
